In ChEMBL document CHEMBL4699586, “Synthesis and biological evaluation of NQO1-activated prodrugs of podophyllotoxin as antitumor agents” (Bioorg Med Chem, 2020):
Active and inactive are the calls of the source. The rule behind the calls is not given here.

Key:
[1] = system: HepG2; assay: Cytotoxicity against hypoxia-induced human HepG2 cells assessed as reduction in cell viability incubated for 48 hrs by MTT assay; assay type: functional, cell-based; details: HepG2, 48 h
Outline: (§1)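 Cell lines A549, HepG2, hypoxic A549/Hyp and HepG2/Hyp, taxol-resistant A549/T, and normal LO2. Log-phase cells allowed to adhere in 96-well plates, then exposed to compound for 48 h. MTT added for 2–3 h. Formazan dissolved in DMSO and absorbance read at 570 nm; IC50 derived.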

[2] = system: HepG2; assay: Cytotoxicity against human HepG2 cells overexpressing NQO1 assessed as reduction in cell viability incubated for 48 hrs by MTT assay; assay type: functional, cell-based; details: HepG2, 48 h; outline: as §1
[3] = system: A549; assay: Cytotoxicity against human A549 cells overexpressing NQO1 assessed as reduction in cell viability incubated for 48 hrs by MTT assay; assay type: functional, cell-based; details: A549, 48 h; outline: as §1
[4] = system: L02; assay: Cytotoxicity against NQO1-deficient human L02 cells assessed as reduction in cell viability incubated for 48 hrs by MTT assay; assay type: cell-based; details: L02, 48 h; outline: as §1
[5] = system: A549; assay: Cytotoxicity against hypoxia-induced human A549 cells assessed as reduction in cell viability incubated for 48 hrs by MTT assay; assay type: functional, cell-based; details: A549, 48 h; outline: as §1
[6] = system: A549; assay: Cytotoxicity against taxol-resistant human A549 cells assessed as reduction in cell viability incubated for 48 hrs by MTT assay; assay type: functional, cell-based; details: A549, 48 h; outline: as §1
[7] = system: HepG2; assay: Induction of apoptosis in human HepG2 cells assessed as viable cells at 50 nM incubated for 24 hrs by annexin V-FITC and propidium iodide based flow cytometry analysis (reference value: 95.66 %); assay type: functional; details: read-out: Activity
[8] = system: HepG2; assay: Induction of apoptosis in human HepG2 cells assessed as early apoptotic cells at 50 nM incubated for 24 hrs by annexin V-FITC and propidium iodide based flow cytometry analysis (reference value: 1.84 %); assay type: functional
[9] = system: HepG2; assay: Induction of apoptosis in human HepG2 cells assessed as late apoptotic cells at 50 nM incubated for 24 hrs by annexin V-FITC and propidium iodide based flow cytometry analysis (reference value: 1.56 %); assay type: functional
[10] = system: HepG2; assay: Induction of apoptosis in human HepG2 cells assessed as necrotic cells at 50 nM incubated for 24 hrs by annexin V-FITC and propidium iodide based flow cytometry analysis (reference value: 0.94 %); assay type: functional
[11] = Toxicity in BALB/c mouse xenografted with human HepG2 cells assessed as animal death at 10 mg/kg, ip administered every other day for 17 consecutive days and measured on day 17; assay type: organism-based; details: in vivo, 408 h, time 17 day
Outline: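 HepG2 s.c. xenografts in BALB/c nude mice, 6 per group. Compound given i.p. every other day for 17 days in 5% DMSO/40% PEG300/5% Tween-80/50% saline. Deaths recorded over the experimental period. Body weight monitored every 2 days.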

[12] = Stability of the compound in PBS buffer at 10 uM at pH 5 to 9 incubated for 9 hrs in presence of NADPH by HPLC analysis; assay type: physicochemical; details: pH 5, 9 h
Outline: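 No NQO1 present; 10 μM substrate with 100 μM NADPH in PBS containing 2% Tween 80 across pH values 5–9 at 37 °C; timed samples quenched with cold acetonitrile, centrifuged, and quantified by C18 HPLC with UV detection at 292 nm; triplicate.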

[13] = Metabolic stability in rat plasma at 10 uM incubated for 9 hrs in presence of NADPH by HPLC analysis; assay type: ADME, cell-free
Outline: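 Rat plasma deproteinized by vortexing and centrifugation (10000 rpm, 5 min); supernatant incubated with 10 μM substrate plus 2% Tween 80 at 37 °C for 0–540 min; after centrifugation, supernatant analysed by HPLC (UV 292 nm); run in triplicate.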

[14] = Metabolic stability in human liver S9 fraction at 10 uM incubated for 9 hrs in presence of NADPH by HPLC analysis; assay type: ADME, subcellular; details: s9, 9 h
Outline: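 Pooled human liver S9 fraction (0.5 mg) in 10 mM PBS pH 7.4 with 2% Tween 80, substrate 10 μM, 37 °C; started with 100 μM NADPH, quenched with cold acetonitrile at 0–540 min; centrifuged supernatant analysed by HPLC, UV 292 nm; triplicate.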

[15] = target: Tubulin (Homo sapiens) (UniProt P68371+Q9H4B7+P0DPH7+P68366+Q13509+Q71U36+P04350+Q3ZCM7+P07437+P68363+Q9BQE3+Q6PEY2+Q13885+Q9BVA1+Q9BUF5); assay: Inhibition of microtubule assembly in human HepG2 cells at 50 nM incubated for 48 hrs by immunofluorescence microscopic analysis; assay type: cell-based
Outline: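 HepG2 seeded 12 h at 37 °C, 5% CO₂, then exposed 48 h alongside DMSO vehicle; methanol-fixed, permeabilized in 0.5% Triton X-100/PBS, α-tubulin primary antibody overnight at 4 °C, fluorescent secondary 1 h, DAPI nuclear counterstain; fluorescence microscopy imaging of microtubule networks.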

[16] = species on record: Sus scrofa; assay: Inhibition of porcine tubulin polymerization at 3 uM measured every 30 secs for 1 hr
Outline: (§2)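 Commercial tubulin polymerization kit run per manufacturer; test agent at 3 μM with vehicle control, with or without added NQO1 depending on group; absorbance at 340 nm read every 30 s for 1 h to give polymerization/depolymerization kinetic curves.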

[17] = system: HepG2; assay: Induction of cell cycle arrest in human HepG2 cells assessed as increase in cells accumulation at G2/M phase at 50 nM incubated for 24 hrs by propidium iodide based flow cytometry analysis relative to control; assay type: functional
Outline: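 HepG2 plated in 12-well plates for 24 h, treated with compound (50 nM) for 24 h. Harvested, washed twice in cold PBS, held in 70% ethanol for 3 h. RNase A treatment 1 h at ambient temperature, then PI stain. Phase distribution by flow cytometry, compared with DMSO control.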

[18] = system: HepG2; assay: Antitumor activity against human HepG2 cells xenografted in BALB/c nude mouse assessed as tumor growth suppression at 10 mg/kg, ip administered every other day for 17 consecutive days and measured on day 17 by caliper analysis relative to control; assay type: functional; details: 408 h, time 17 day, read-out: TGI
Outline: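 BALB/c nude mice, 6 weeks old, given 5×10^6 HepG2 cells s.c. in sterile PBS. Randomized at tumour 70–100 mm³, 6 per group. Dosing i.p. every other day for 17 days in 5% DMSO/40% PEG300/5% Tween-80/50% saline; vehicle arm as control. Caliper volume every 2 days as V = AB²/2. Tumours excised and weighed on day 17; growth inhibition rate calculated.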

[19] = Toxicity in BALB/c mouse xenografted with human HepG2 cells assessed as body weight reduction at 10 mg/kg, ip administered every other day for 17 consecutive days and measured on day 17; assay type: organism-based; details: in vivo, 408 h, time 17 day
Outline: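 HepG2 xenografts in 6-week BALB/c nude mice (s.c., 5×10⁶ cells), grouped at 70–100 mm³, n=6; i.p. dosing every other day for 17 days in 5% DMSO/40% PEG300/5% Tween 80/50% saline vehicle; body weight recorded every 2 days.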

[20] = Toxicity in BALB/c mouse xenografted with human HepG2 cells assessed as damage in liver at 5 to 10 mg/kg, ip administered every other day for 17 consecutive days and measured on day 17 by H&E staining based light microscopic analysis; assay type: organism-based; details: in vivo, 408 h, dose 5-10 mg/kg, time 17 day
Outline: (§3)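 Six-week-old BALB/c nude mice carrying s.c. HepG2 tumours (5×10⁶ cells in PBS) randomized at 70–100 mm³, 6 per group; i.p. dosing every other day for 17 days in 5% DMSO/40% PEG300/5% Tween 80/50% saline; day-17 organs fixed in 4% paraformaldehyde, paraffin-embedded, H&E stained, light microscopy versus control.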

[21] = Toxicity in BALB/c mouse xenografted with assessed as damage in heart at 5 to 10 mg/kg, ip administered every other day for 17 consecutive days and measured on day 17 by H&E staining based light microscopic analysis; assay type: organism-based; details: in vivo, 408 h, dose 5-10 mg/kg, time 17 day; outline: as §3
[22] = Toxicity in BALB/c mouse xenografted with human HepG2 cells assessed as damage in lung at 5 to 10 mg/kg, ip administered every other day for 17 consecutive days and measured on day 17 by H&E staining based light microscopic analysis; assay type: organism-based; details: in vivo, 408 h, dose 5-10 mg/kg, time 17 day; outline: as §3
[23] = Toxicity in BALB/c mouse xenografted with human HepG2 cells assessed as damage in kidney at 5 to 10 mg/kg, ip administered every other day for 17 consecutive days and measured on day 17 by H&E staining based light microscopic analysis; assay type: organism-based; details: in vivo, 408 h, dose 5-10 mg/kg, time 17 day; outline: as §3
[24] = Toxicity in BALB/c mouse xenografted with human HepG2 cells assessed as damage in spleen at 5 to 10 mg/kg, ip administered every other day for 17 consecutive days and measured on day 17 by H&E staining based light microscopic analysis; assay type: organism-based; details: in vivo, 408 h, dose 5-10 mg/kg, time 17 day; outline: as §3
[25] = species on record: Sus scrofa; assay: Inhibition of porcine tubulin polymerization at 3 uM in presence of NQO1 and NADPH measured for 1 hr for every 30 sec; outline: as §2
[26] = target: T1, NAD(P)H dehydrogenase [quinone] 1 (Homo sapiens, UniProt P15559); assay: Prodrug release assessed as recombinant NQO1 (unknown origin)-mediated podophyllotoxin formation at 20 uM measured after 30 mins in presence of NADPH by HRMS analysis; assay type: ADME; details: 0.5 h
T1 sequence (P15559 whole entry, the tested form may be a part): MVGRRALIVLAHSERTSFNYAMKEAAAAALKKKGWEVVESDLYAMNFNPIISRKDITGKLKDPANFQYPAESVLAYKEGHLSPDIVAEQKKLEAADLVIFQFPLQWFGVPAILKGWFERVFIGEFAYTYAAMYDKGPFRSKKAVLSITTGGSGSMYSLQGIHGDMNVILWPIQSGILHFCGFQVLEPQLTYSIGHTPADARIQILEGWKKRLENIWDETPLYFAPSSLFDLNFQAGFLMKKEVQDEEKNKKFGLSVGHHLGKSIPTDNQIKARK
Outline: (§4)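 Recombinant NQO1 (final 10 μg/mL) added to start reaction in 10 mM PBS with 2% Tween 80, 100 μM NADPH and 20 μM prodrug. Incubated at 37 °C, stopped with cold acetonitrile and centrifuged cold. Supernatant analysed by HRMS for release fragments.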

[27] = Selectivity index, ratio of IC50 for NQO1-deficient human L02 cells to IC50 for human HepG2 cells overexpressing NQO1 incubated for 48 hrs by MTT assay
Outline: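 IC50 in LO2 divided by IC50 in HepG2. Both from MTT after 48 h exposure, with absorbance read at 570 nm.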

[28] = target: T1, NAD(P)H dehydrogenase [quinone] 1; assay: Prodrug release assessed as recombinant NQO1 (unknown origin)-mediated 6-hydroxy-4,4,5,7-tetramethylchroman-2-one formation formation at 20 uM measured after 30 mins in presence of NADPH by HRMS analysis; assay type: ADME; details: 0.5 h; outline: as §4
[29] = target: T1, NAD(P)H dehydrogenase [quinone] 1; assay: Prodrug release assessed as recombinant NQO1 (unknown origin)-mediated N-(4-methylenecyclohexa-2,5-dienylidene)methanamine formation formation at 20 uM measured after 30 mins in presence of NADPH by HRMS analysis; assay type: ADME; details: 0.5 h; outline: as §4

SMILES | IC50 [1] | IC50 [2] | IC50 [3] | IC50 [4] | IC50 [5] | IC50 [6] | viability at 0.05 µM [7] | Activity [8] | Activity [9] | Activity [10] | further results
COc1cc([C@@H]2c3cc4c(cc3[C@H](O)[C@H]3COC(=O)[C@H]23)OCO4)cc(OC)c1OC [PODOFILOX] | 209 nM | 83 nM | 105 nM | 85 nM | 291 nM | 338 nM | 83.7% | 2.88% | 6.08% | 7.38% | Activity [11]: Toxic
COc1cc([C@@H]2c3cc4c(cc3[C@@H](OC(=O)CC(C)(C)C3=C(C)C(=O)C(C)=C(C)C3=O)[C@H]3COC(=O)[C@H]23)OCO4)cc(OC)c1OC | 193 nM | 107 nM | 160 nM | 228 nM | 315 nM | 302 nM |  |  |  |  | 
COc1cc([C@@H]2c3cc4c(cc3[C@@H](OC(=O)OCc3ccc(NC(=O)CC(C)(C)C5=C(C)C(=O)C(C)=C(C)C5=O)cc3)[C@H]3COC(=O)[C@H]23)OCO4)cc(OC)c1OC | 425 nM | 262 nM | 274 nM | 452 nM | 596 nM | 574 nM |  |  |  |  | 
COc1cc([C@@H]2c3cc4c(cc3[C@@H](OC(=O)OCc3ccc(N(C)C(=O)CC(C)(C)C5=C(C)C(=O)C(C)=C(C)C5=O)cc3)[C@H]3COC(=O)[C@H]23)OCO4)cc(OC)c1OC | 113 nM | 84 nM | 100 nM | 312 nM | 185 nM | 197 nM | 63.5% | 1.74% | 15.76% | 18.99% | Stabilty [12]: Stable; Stabilty [13]: Stable; Stabilty [14]: Stable; inhibition [15]: Active; inhibition [16]: inactive; Activity [17]: 27.3%; inhibition in vivo at 10 mg/kg [18]: 64%; Activity [19]: Non-Toxic; Activity [20]: Non-Toxic; Activity [21]: Non-Toxic; Activity [22]: Non-Toxic; Activity [23]: Non-Toxic; Activity [24]: Non-Toxic; inhibition [25]: Active; Drug metabolism [26]: Metabolite_Detected; Ratio IC50 [27]: 3.72; Drug metabolism [28]: Metabolite_Detected; Drug metabolism [29]: Metabolite_Detected
